A short description of data set [1]: Cytotoxicity against mouse BV2 cells assessed as cell viability at 20 uM by MTT assay. The class given is cell-based, BV-2. Particulars: read-out: Activity. The procedure, abridged:
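BV-2 cells exposed to 20 μM of each compound; viability expressed as percentage of the LPS-only treatment group; three independent experiments, mean SD.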
A general note: Tetrazolium assays rely on reduction of a dye to a coloured formazan, in cell work by metabolically active cells.

A further data set deals with BV-2. The data set is described as follows: Antineuroinflammatory activity in mouse BV2 cells assessed as inhibition of nitric oxide production treated 30 mins before LPS challenge measured after 24 hrs by Griess reagent method. The data set is classed as functional, cell-based. The procedure, abridged:
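Murine microglial BV-2 cells activated with LPS; NO production measured; IC50 taken as the concentration (μM) causing 50% inhibition of NO production in LPS-activated cells.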

The nature of data set [2]: Cytotoxicity against mouse BV2 cells assessed as cell viability by MTT assay. The class given is cell-based, BV-2. Particulars: read-out: LD50 (the source's name). The procedure, abridged: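 Mouse microglial BV-2 cells activated with LPS and treated with each compound at 20 μM. Viability is expressed as a percentage of the LPS-only group. Values are averages of three independent experiments, given as mean SD.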

Some results are limits rather than exact numbers.

Consider `C[C@@H](CO)CC[C@H](O)[C@@H](C)[C@H]1[C@@H](O)C[C@H]2[C@@H]3CCC4=CC(=O)CC[C@]4(C)[C@H]3C[C@@H](O)[C@]12C`, for which, in data set [1], the viability at 20 µM was 93.4%. In addition, the IC50 – broadly, the concentration that gives 50% inhibition – in the data set on BV-2 is more than 200 µM.
In the same order, the values of `C[C@H](CC[C@H](O)[C@@H](C)[C@H]1[C@@H](O)C[C@H]2[C@@H]3CCC4=CC(=O)CC[C@]4(C)[C@H]3C[C@@H](O)[C@]12C)CO[C@@H]1O[C@H](CO)[C@@H](O)[C@H](O)[C@H]1O` are 94.8% and 46.3 µM.
For the compound `C[C@@H]1CC[C@@]2(OC1)O[C@H]1C[C@H]3[C@@H]4CC[C@H]5C[C@@H](O[C@@H]6O[C@H](CO)[C@H](O[C@@H]7O[C@H](CO)[C@@H](O)[C@H](O)[C@H]7O)[C@H](O)[C@H]6O[C@@H]6O[C@@H](C)[C@H](O)[C@@H](O)[C@H]6O)[C@H](O)C[C@]5(C)[C@H]4CC[C@]3(C)[C@H]1[C@@H]2C`, the viability at 20 µM in data set [1] worked out at 38.9%. For the same compound, the IC50 in the data set with BV-2 amounted to 2.7 µM. Moreover, the CC50 in data set [2] amounted to 3.12 µM.
With `C[C@@H]1CC[C@@]2(OC1)O[C@H]1C[C@H]3[C@@H]4CC[C@H]5C[C@@H](O[C@@H]6O[C@H](CO)[C@H](O[C@@H]7O[C@H](CO)[C@@H](O)[C@H](O[C@@H]8OC[C@@H](O[C@@H]9O[C@@H](C)[C@H](O)[C@@H](O)[C@H]9O)[C@H](O)[C@H]8O)[C@H]7O[C@@H]7O[C@H](CO)[C@@H](O)[C@H](O)[C@H]7O)[C@H](O)[C@H]6O)[C@H](O)C[C@]5(C)[C@H]4CC[C@]3(C)[C@H]1[C@@H]2C`, the viability at 20 µM in data set [1] was 86.4%. The concentration for half-maximal inhibition (IC50) with BV-2 stood at 13.2 µM.
Turning to `C[C@@H]1CC[C@@]2(OC1)O[C@H]1C[C@H]3[C@@H]4CC[C@H]5C[C@@H](O[C@@H]6O[C@H](CO)[C@H](O[C@@H]7O[C@H](CO)[C@@H](O)[C@H](O[C@@H]8OC[C@@H](O)[C@H](O)[C@H]8O)[C@H]7O[C@@H]7O[C@H](CO)[C@@H](O)[C@H](O)[C@H]7O)[C@H](O)[C@H]6O)[C@H](O)C[C@]5(C)[C@H]4CC[C@]3(C)[C@H]1[C@@H]2C`, the viability at 20 µM in data set [1] is 89.6%. Besides, in the data set on BV-2, the IC50 was 17.7 µM.
The matching figures for `CNC(=N)NCCC[C@H](N)C(=O)O` [TILARGININE]: 102% and 14.3 µM.

These data come from ChEMBL document CHEMBL2331338, “Steroidal constituents from the leaves of Hosta longipes and their inhibitory effects on nitric oxide production” (Bioorg Med Chem Lett, 2013).
